Source: PubChem BioAssay
LMPTP block: blocks human LMPTP phosphatase | inhibition, % at 20 µM | AID 651560 | actives 0.22% (n = 360,000) | P24666 | recombinant LMPTP-A, OMFP fluorogenic substrate, fluorescence intensity;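 active means compounds that cut the enzyme signal by at least half of the control window in the single-dose screen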;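 further: plate controls were DMSO wells with enzyme plus substrate for no effect and substrate without enzyme for full effect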
Target sequence (P24666 whole entry, looked up): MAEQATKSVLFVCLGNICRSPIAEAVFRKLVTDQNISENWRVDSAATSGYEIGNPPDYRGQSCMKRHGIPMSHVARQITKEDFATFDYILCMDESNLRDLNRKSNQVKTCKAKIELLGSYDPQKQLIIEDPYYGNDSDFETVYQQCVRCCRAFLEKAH
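test system = LMPTP-A | amount = 0.625 nM LMPTP-A final | reagent = fluorogenic phosphatase substrate OMFP at 400 µM final | incubation = 50 min at room temperature | benchmarks = no-enzyme low control, uninhibited high control | medium = Bis-Tris pH 6.0, DTT, detergent | signal = fluorescence intensity of OMFP turnover product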
Scp-1 inhibitor: blocks human Scp-1 phosphatase activity. Q9GZU7. Recombinant Scp1, phosphopeptide, malachite green phosphate absorbance. inhibition, % at 20 µM. actives 0.88% (n = 340,000). AID 493091;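 active means inhibition above about 50% at 20 µM, limit read from the data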;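 further: plate controls were DMSO wells with enzyme for no effect and wells lacking enzyme for full effect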
Target sequence (Q9GZU7 76-261 limits assumed): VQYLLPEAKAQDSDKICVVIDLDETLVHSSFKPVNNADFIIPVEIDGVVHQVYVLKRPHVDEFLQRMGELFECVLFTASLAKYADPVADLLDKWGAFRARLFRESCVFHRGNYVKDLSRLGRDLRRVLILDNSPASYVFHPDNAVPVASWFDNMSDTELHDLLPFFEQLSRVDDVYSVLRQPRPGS
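Test system – truncated SCP-1 phosphatase (76-261aa) · Reagent – Phosphorylated 17-residue peptide substrate · Incubation – 45 min room-temperature reaction, 5 min colour, 30 min stabiliser · Detection – colorimetric phosphate reagent with accelerator and stabiliser, absorbance at 630 nm · Measure – % inhibition at 20 µM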
STEP inh: inhibitors of human striatal-enriched phosphatase STEP | AID 588621 | actives 0.25% (n = 360,000) | inhibition, % at 20 µM | recombinant STEP, OMFP fluorogenic substrate, fluorescence | P54829;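 active means inhibition at 20 µM, scaled per plate between control wells, above about 37%, limit read from the data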;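 further: 0% = DMSO with enzyme and substrate and 100% = substrate only without enzyme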
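Test system: STEP tyrosine phosphatase / Reagent: OMFP at 25 µM / Doses: 20 µM, 1% DMSO / Read-out: percent inhibition scaled to no-enzyme and uninhibited-enzyme controls, plate-pattern corrected / Detection: FITC-channel fluorescence of OMFP product / Medium: Bis-Tris buffer pH 6.0, 2.5 mM DTT, 0.005% Tween 20 / Schedule: 20 min at room temperature, dark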
DNMT1 inh: DNMT1 (human) enzyme inhibition; P26358; DNMT1 molecular beacon, Hinp1I cleavage, fluorescence; inhibition (reported as % activation of signal), % at 10 µM; actives 0.83% (n = 360,000); in the data active means inhibition above about 50%
Rpn11 inh: blocks the human proteasome subunit Rpn11. O00487. human 26S proteasome, Ub4-pepOG fluorescence polarization; 20S core pre-blocked with epoxomicin. inhibition, % at 20 µM. actives 0.59% (n = 360,000). AID 588493;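 active means inhibition at 20 µM, scaled to each plate's controls, above about 33%, limit read from the data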
SUMO1 PPI mod: SUMO1-SIM interaction modulation | SUMO1 binding to a labelled peptide, TR-FRET, 1 h | inhibition, % at 20 µM | actives 0.33% (n = 360,000) | P63165; in the data active means inhibition above about 37%
Target sequence (P63165 whole entry, looked up): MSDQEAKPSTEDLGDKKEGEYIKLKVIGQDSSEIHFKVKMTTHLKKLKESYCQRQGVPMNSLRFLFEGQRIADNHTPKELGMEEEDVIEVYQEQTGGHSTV
Scp1 confirm: confirmation of human Scp-1 phosphatase inhibitors; shares compounds with Scp-1 inhibitor; recombinant SCP-1 catalytic domain, phosphate release, malachite green absorbance; inhibition, % at 20 µM; actives 61% (n = 2,500);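 further: plate controls were DMSO with enzyme for no effect and buffer wells lacking enzyme for full effect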
MG interference: colorimetric interference in Scp-1 counter-screen; shares compounds with Scp-1 inhibitor; 2,500 tested, under 10 active; Colorimetric interference counterscreen, malachite green absorbance 630 nm; apparent inhibition (interference), % at 20 µM; AID 540313;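 further: compounds added after enzyme reaction finished so only phosphate colour detection is probed; plate controls were DMSO wells with completed Scp-1 reaction for no effect and substrate wells lacking enzyme for full effect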
Scp-1 Tm shift: Scp-1 (human) binding by thermal shift; shares compounds with Scp-1 inhibitor; Recombinant SCP1, Sypro Orange thermal shift Tm; thermal shift relative to vanadate control, % at 40 µM; actives 25% (n = 1,500); AID 540329;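 active means substances whose mean melting-temperature shift, as a percentage of the reference inhibitor's shift, reaches about 5.3%, limit read from the data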;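 further: 0% = Tm of DMSO wells and 100% = Tm with sodium orthovanadate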
Active calls of the source: *; / = not tested or not shown. Sampled rows, rich in hits. Any-hit rate of the full collection: about 2.3%.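 How the source made its calls, unless noted: active means inhibition of at least 30% at 20 µM; inactive means the rest.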

SMILES	LMPTP block	Scp-1 inhibitor	STEP inh	DNMT1 inh	Rpn11 inh	SUMO1 PPI mod	Scp1 confirm	MG interference	others
COc1ccc(NC(=O)N2CCC(n3cnc4ccccc43)CC2)cc1	0.8	0.2	-0.6	13.2	-0.9	-5.2	/	/
Cc1cc(Cl)c(S(=O)(=O)NC(C(=O)O)C(C)C)cc1OCC(=O)NC1CCCCC1 (configuration not stated)	-1.9	54.5*	1.1	-3.4	0.0	2.5	43.4*	-15.3	Scp-1 Tm shift=0.1
COc1cc(CNc2ncnc3c2ncn3[C@H]2CN(Cc3ccncc3)C[C@@H](CO)O2)cc(OC)c1OC	-2.0	/	0.4	5.3	-4.1	3.2	/	/
O=C(COc1ccc([N+](=O)[O-])cc1)Nc1ccc(C(=O)Nc2ccccc2C(=O)O)cc1	-0.2	64.6*	4.1	-1.2	0.6	15.0	77.0*	-3.2	Scp-1 Tm shift=7.5*
COc1cc(C(=O)NCC(=O)NC(C)c2ccc(-n3ccnc3)cc2)cc(OC)c1OC (configuration not stated)	-0.5	-1.9	2.1	2.3	1.2	12.1	/	/
Cc1ccc2[nH]c(O)c(N=NC(=O)c3ccc(NS(=O)(=O)c4cccs4)cc3)c2c1	43.8	99.9*	58.0*	-7.9	1.7	31.0	57.6*	-15.6	Scp-1 Tm shift=-9.7
CCCN(CC(=O)Nc1ccccc1C)C(=O)C1CC(=O)N(Cc2ccccc2)C1 (configuration not stated)	-1.1	3.7	1.7	-0.2	0.0	4.2	-3.4	-5.2
O=c1/c(=C\c2cccnc2)sc2nc3ccccc3n12	-1.4	-7.7	23.8	13.7	7.7	3.3	/	/
NC(=O)CC(NC(=O)Cc1cccc2ccccc12)c1ccc(NCC2CC2)c([N+](=O)[O-])c1 (configuration not stated)	1.6	0.6	2.2	32.3	19.2	-7.1	/	/
COc1ccc([C@H]2C[C@H](O)[C@@H](n3cc(-c4ccc(F)cc4)nn3)CN2C(=O)C2CCCCC2)cc1	0.8	/	-1.8	2.3	-2.6	1.2	/	/
CCC1(c2ccc(F)cc2)NC(=O)N(CC(=O)Nc2cc(C)on2)C1=O (configuration not stated)	-1.2	-2.2	0.1	-2.4	1.6	-3.0	/	/
COc1ccc(/C=C/C(=O)NCC(=O)N/N=C(/C)c2ccc(Cl)cc2)cc1	1.6	24.7	-2.0	39.9	0.5	-2.7	/	/
CCN(CC)CCn1c2c(c(SCC(=O)NCc3ccccc3)nc1=O)CCC2	-0.5	3.6	-1.9	0.1	0.8	-0.1	/	/
O=C(COc1ccc2ccccc2c1)NNC(=O)c1ccc([N+](=O)[O-])cc1	21.4	53.7*	13.6	9.9	0.4	-8.8	73.9*	-6.5	Scp-1 Tm shift=7.2*
CCN(CC)S(=O)(=O)c1ccc(OC)c(NC(=O)Cc2cccs2)c1	32.4	86.6*	2.4	44.6	-0.8	4.3	73.7*	-11.2	Scp-1 Tm shift=6.3*
CCOC(=O)C1C(=O)C(=O)N(Cc2ccccc2)C1C(=O)OCC (configuration not stated)	-3.3	-5.0	-1.1	-1.8	-0.6	-2.5	/	/
Cc1cccc(C(=O)Oc2ccc(/C=N/NC(=O)c3cc(O)cc(O)c3)cc2)c1	12.0	52.6*	63.3*	69.0*	-5.7	31.0	60.4*	-8.7	Scp-1 Tm shift=3.3
Cc1ccsc1C(=O)N1CCC1(C)C(=O)NS(=O)(=O)c1ccccc1 (configuration not stated)	-1.1	/	-1.7	1.0	0.6	1.2	/	/
CCN(CC)S(=O)(=O)c1ccc(C(=O)OCC(=O)NCc2ccco2)cc1	-0.1	55.4*	1.8	17.1	-6.6	0.2	46.6*	-6.2	Scp-1 Tm shift=-8.4
CCOc1ccc(S(=O)(=O)Nc2cccc(C(=O)N(C)Cc3cccc(OC)c3OC)c2)cc1	0.3	-4.2	1.4	-2.2	2.5	0.2	/	/
Cc1cc(NC(=O)Cn2nc(C)c([N+](=O)[O-])c2C)no1	-0.2	0.2	-0.2	-3.8	5.2	2.4	/	/
O=C(Cc1cccs1)Nc1ccc(S(=O)(=O)N2CCCC2)cc1	7.4	59.0*	5.0	37.2	1.3	-1.7	75.2*	-6.8	Scp-1 Tm shift=6.1*
CC(OC(=O)CCNS(=O)(=O)c1ccc(Cl)cc1)C(=O)N(C)Cc1ccccc1 (configuration not stated)	-1.2	/	-3.8	2.7	5.1	-0.3	/	/
